Screens: PubChem BioAssay, several laboratories
Shown are actives, neighbours in structure and some others; about 4.9% of the full set was active somewhere.
FLuc act counter = FLuc activators, initial screening, artefact control for FLuc-dependent activation tests, biochemical, ATPlite luminescence; ATPlite luciferase biochemical, 10 min; 0 = ATP-free wells, 1 = DMSO control; activation factor at 10 µM; 200,000 tested, under 10 active; AID 1027, 2008;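 active means luciferase activation factor, scaled between plate controls, of at least 2 with compound at 10 µM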
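System: Luciferase/luciferin detection reagent, cell-free biochemical luciferase assay | Medium: PBS buffer for ATP | Dosing: Test compounds dosed from 2 mM stocks in 100% DMSO | Timing: 10 min at ambient temperature | Signal: Luminescence measurement of luciferase light output | Evaluation: Luciferase activation, seen as luminescence increase over controls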
STAT1 inh = STAT1 signaling inhibitors, primary screen, cell-based, HTS, luciferase reporter; NIH 3T3 STAT1-luciferase reporter, IFN-gamma, luminescence; inhibition, % at 5.5 µM; 0.35% of 200,000 active;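 active means inhibition above a set limit, the mean inhibition across all tested compounds plus 3 SD, cut at about 34% in these data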;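 further: 0% = IFN-gamma with DMSO and 100% = IFN-gamma with 300 µM nifuroxazide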
FLuc inhib CS = firefly luciferase enzyme inhibitors, primary screen, artefact control for luciferase-based inhibitor screens, biochemical, luminescence, ATPLite | Luciferin 4-monooxygenase (Photinus pyralis), P08659 | inhibition, % at 10 µM | 10 min | AID 1006, 2008 | 1.5% of 200,000 active;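 active means inhibition above about 50% when tested at 10 µM, limit read from the data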
STAT3 activator = IL-6 driven STAT3 reporter potentiators, primary screen, U3A cells, luciferase, luminescence, MLSCN library; IL-6 STAT3-luciferase reporter; 100% = signal with IL-6 EC80 alone; activation (% of control), % at 5.6 µM; 0.91% of 190,000 active; AID 871, 2007;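 active means activation above the screen-wide mean of compound activation plus 3 SD, cut at about 130% in these data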;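 further: 0% = background luminescence of wells with medium and substrate only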
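Test system: human U3A cells carrying STAT3-luciferase construct; control set: IL-6-only wells as 100% reference; timing: compound pre-incubation 1 h before IL-6, then 6 h stimulation at 37 °C; also added: IL-6 stimulus at 33 ng/mL final; evaluation: % activation versus median of IL-6-stimulated wells; detection: reporter luminescence signal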
STAT1 activator = STAT1 signaling activators, primary screen, cell-based, HTS, luciferase reporter | NIH 3T3 STAT1-luciferase reporter, IFN-gamma, luminescence; 100% = IFN-gamma alone, no compound | activation (% of control), % at 5.5 µM | 2.6% of 200,000 active | AID 932, 2007;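 active means activation above the screen-wide mean activation plus 3 SD, cut at about 130% in these data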;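 further: raw ratio to IFN-gamma control signal so 100% means no change and 0% no light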
STAT3 inh = IL-6 driven STAT3 reporter inhibitors, primary screen, U3A cells, luciferase, luminescence, MLSCN library; inhibition, % at 5.5 µM; 0.89% of 190,000 active; IL-6 STAT3-luciferase reporter; host cell line lacks STAT1;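 active means inhibition above the mean inhibition across all screened compounds plus 3 SD, cut at about 44% in these data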;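 further: 0% = DMSO only wells and 100% = 100 µM nifuroxazide control wells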
STAT1 activ conf = STAT1 signaling activators, confirmation, cell-based, HTS, luciferase reporter | 97% of 1,200 active | activation (% of control), % at 5.7 µM | shares compounds with STAT1 activator | NIH 3T3 STAT1-luciferase reporter, IFN-gamma potentiation, luminescence; 100% = IFN-gamma EC80 alone, no compound;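 active means activation above a set limit carried over from the earlier primary STAT1 screen, cut at about 140% in these data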;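 further: simple ratio to median IFN-gamma plus DMSO wells so 0% means no light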
NFkB act = NF-kB reporter activators, TNF-alpha stimulated, counter-screen for STAT1 activator project, cell-based, HEK293T, luciferase luminescence. shares compounds with STAT1 activator. 43% of 1,200 active. AID 1306, 2008. 100% = TNF-alpha with vehicle only. activation (% of control), % at 5.7 µM;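 active means activation above the mean of solvent-only control wells plus 3 SD, set per campaign, cut at about 130% in these data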;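 further: TNF-alpha given at a submaximal dose yielding about 80% of full reporter signal; values are well signal over median control so 100% means no change and 0% no light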
STAT3 act 2 = STAT3 reporter activation by STAT1 hits, confirmation, counter-screen for STAT1 activator project, U3A cells, luciferase, luminescence | shares compounds with STAT1 activator | IL-6; cells lack STAT1; 100 = IL-6 alone, no compound effect | activation (% of control), % at 5.7 µM | 46% of 1,200 active | AID 1316, 2008;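 active means activation above the solvent-only control well mean plus 3 SD, set per plate batch, cut at about 110% in these data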;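 further: 0% = no luminescence and 100% = median IL-6 plus DMSO wells; higher means more STAT3 reporter activation so hits are non-selective activators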
* = called active by the depositor; · = not tested or not shown.

SMILES	FLuc act counter	STAT1 inh	FLuc inhib CS	STAT3 activator	STAT1 activator	STAT3 inh	STAT1 activ conf	NFkB act	STAT3 act 2
O=C1CCCc2nc3c(cc21)C(O)Oc1c-3ccc2ccccc12 (stereo not given)	1	-95	-2	93	186*	18	216*	143*	106
O=C(/C=C/c1ccco1)NCc1ccccn1	1	-7	-1	102	106	0	·	·	·
COc1ccccc1C1Nc2cccc3cccc(c23)N1	1	7	-1	85	93	15	·	·	·
CC(=O)c1ccc(NC(=O)c2ccc(C)c(Br)c2)cc1	0.9	-63	12	96	156*	7	198*	140*	101
CC1CCc2nc(NC(=O)CCSc3ccccc3)sc2C1 (stereo not given)	1.1	-2	-7	103	102	5	·	·	·
COc1cc(/C=N/NC(=O)CN2CCCCC2)ccc1OCc1ccc(Br)cc1	1	-85	-2	113	176*	-17	178*	136*	119*
COc1ccc(Oc2nc(C)cc(C)c2C#N)cc1	1.1	-3	-7	89	102	17	·	·	·
Cc1cc(-n2nnc3ccccc32)nc2ccccc12	1	-12	0	109	111	-6	·	·	·
COc1ccc(-c2cc(=O)c3ccccc3s2)cc1	0.3	-86	67*	96	179*	10	223*	136*	120*
COC(=O)c1sccc1NC(=O)c1ccc(OC)cc1	0.9	-1	6	116	101	-19	·	·	·
COc1ccc(-c2cn3cccc(C)c3n2)cc1Br	0.4	-81	57*	106	172*	-4	191*	130	102
CCn1nnnc1SCC(=O)Nc1nc2ccc(OC)cc2s1	0.9	-23	7	101	118	3	·	·	·
O=C(NCc1cccs1)C1CCCN1C(=O)Nc1ccc(Cl)cc1 (stereo not given)	1.1	-6	-5	104	103	-3	·	·	·
CCOC(=O)c1c(C)[nH]c(N=Nc2ccc(C)cc2)c1C	1	-58	2	98	154*	7	230*	146*	102
COc1cc(/C=N/O)ccc1OCc1ccccc1Cl	0.6	-92	37	91	182*	15	191*	125	120*
COc1ccc(Nc2nc(-c3cccs3)cs2)c(OC)c1	1	-70	2	110	164*	-8	216*	139*	118*
O=C(/C=C/Nc1ccc(Oc2ccccc2Cl)cc1)c1ccco1	0.7	-60	29	105	155*	-4	178*	144*	135*
CCOC(=O)c1cnc(SCCc2ccccc2)nc1N	0.9	-71	15	100	165*	4	189*	131	119*
CC1CCc2sc(C(=O)OCC(=O)NC(C)C)cc2C1 (stereo not given)	1	-2	2	98	100	7	·	·	·
